Fewer inactive variants are shown than the library holds.
B1: tRNA (parent)
chain: GUUCCGUUGGCGUAAUGGUAACGCGUCUCCCUCCUAAGGAGAAGACUGCGGGUUCGAGUCCCGUACGGAACG

Variants of: B1
Assay: yeast fitness relative to wild type (ratio to wild type); higher = fitter; tRNA-Arg(CCU), competitive growth, 37 C, YPD
Outline: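 Start and end populations of a pooled competition were compared by 100-nucleotide paired-end sequencing of gene amplicons. The Saccharomyces cerevisiae strains carried tRNA-Arg(CCU) gene variants at the native genomic locus, synthesised with a 3% per-site mutation rate at 69 sites, and competed in YPD at 37°C for 24 hours in six parallel replicates. Darwinian fitness relative to wild type was based on the change in genotype frequencies. Genotypes required ≥ 100 starting reads, and estimates < 0.5 were set to 0.5.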
In the case of GUUCCGGUGGCGUAAUGGUAACGCGUCUCCCUCCUAAGGAGAAGCCUGUGGGUUCGAGUCCCGUACGGAACG [U7G A45C C49U], the yeast fitness is reported as 0.508. In the case of GUUCCGGUGGCGUAGUGGUAACGCGUCUCCCUGCUAAGGAGAAGACUGCGGGUUCGAGUCCCGUACGGAACG [U7G A15G C33G], the yeast fitness is reported as ≤ 0.5. With GUUCCGGUGGCGUAAUGGUAACGCGUCUCCCUCCUAGGGAGAAGACUGCGGGUUGGAGUCCCGUACGGAACG [U7G A37G C55G] the yeast fitness was ≤ 0.5. Variant GUUCCGGUGGCGUAAUGGUAACGCGUCUCCCUCCUAGGGAGAAGACUGCGGGUUCGAGUCCCGUACGGAACG [U7G A37G] has a yeast fitness of 0.633. For GUUCCGGUGGCGUAAUGGUAACGCGUCUCCCUCCUACGGAGAAGACUGCGGGUUCGAGUCCCGUACGGAACG [U7G A37C], the yeast fitness was 0.757. Work on GUUCCGGUGGCGUAAUGGUAACGCGUCUCCCUCCUAUGGAGAAGACUGCGGGUUCGAGUCCCGUACGGAACG [U7G A37U] yielded a yeast fitness of 0.72. With GUUCCGGUGGCGUAAUGGUAUCGCGUCUACCUCCUAAGGAGAAGACUGCGGGUUAGAGUCCCGUACGGUACG [U7G A21U C29A C55A A69U] the yeast fitness was ≤ 0.5. For GUUCCGGUGGCGUAAUGGUAACGCGUCUCCCUCCUAAGGAGAAGACUGCGGGUUCGAGUCCCGUGCGGAACG [U7G A65G], the yeast fitness was 1.03. For GUUCCGGUGGCGUAAUGGUCACGCGUCUCCCUCCUAAGGAAAAGACUGCAGGUUCGAGUUCCGUAGGGAACG [U7G A20C G41A G50A C60U C66G], the yeast fitness was ≤ 0.5. With GUUCCGGUGGCGUAUUGGUAACGCGUCUCCCUCCUAAGGAGAAGACUGCGGGUUCGAGUCCUGUAAGGAACG [U7G A15U C62U C66A] the yeast fitness was ≤ 0.5. With GUUCCGGUGGCGUAAUGGUAACGCGUCUCCCUCCUAAGGAGAUGACUGCGGGUUCGAGUCCCGUACGGAACG [U7G A43U] the yeast fitness was 0.914. With GUUCCGGUGGCGUAAUGGUAACGCGUCUCCCUCCUAAGGAGAGGACUGCGGGUUCGAGUCCCGUACGGAACG [U7G A43G] the yeast fitness was 0.806. For GUUCCGGUGGCGUAAUGGUAACGCGUCUCCCUCCUAAGGAGAAGACUGCGGGUUCGAGUCCCGUACGGAGCG [U7G A70G], the yeast fitness was 0.993. For GUUCCGGUGGCGUAAUGGUAUCGCGUCUACCUCCUAAGGAGAAGACUGCGGGUUAGAGUCCCGUACGGAACG [U7G A21U C29A C55A], the yeast fitness was 0.604. GUUCCGGUGGCGUAAUGGUUACGCGUCUCCCUCCUAAGGAGAAGAGUGCGGGUUCGAGUCCCGUACGGAACG [U7G A20U C46G] showed a yeast fitness of 0.562. With GUUCCGGUGGCGUAAUGGUUACGCGUCUCCCUCCUAAGGAGAAGAGUGCGGGUUCGUGUCCCGUACGGCACG [U7G A20U C46G A57U A69C] the yeast fitness was 0.623. For GUUCCGGUGGGGUAAUGGUAACGCGUCUCGCUGCUAAGGAGAAGACUCCGGGUUCGAGUACCGUACGGAACG [U7G C11G C30G C33G G48C C60A], the yeast fitness was ≤ 0.5. GUUCCGGUGGCGUAAUGGUAACGCGUCUCCCUCCUAAGGAGAAGACUGCGGGUUCGAGUCCCGUACGGCACG [U7G A69C] gave a yeast fitness of 0.851. For GUUCCGGUGGCGUAAUGGUAACGCGUCUCCCUCCUAAGGAGAAGCCUGCGCGCUCGAGUCCCGUACGGAACG [U7G A45C G51C U53C], the yeast fitness was ≤ 0.5. With GUUCCGGUGGCGUAAUGGUAACGCGUCUCCCUCCUAUGGAGAAGACUGCCGGUUCGAGUCCCGUACGGAACG [U7G A37U G50C] the yeast fitness was ≤ 0.5. Work on GUUCCGGUGGCGUAAUGGUAACGCGUCUCCCUCCUAAGGAGGAGACUGCGGGUUCGAGUCCCGUACGGAACG [U7G A42G] yielded a yeast fitness of 0.837. For GUUCCGGUGGCGUAAUGGUAUCGCGUCUCUCUCCUAAGGCGAAGACUGCGGGUUCGAGUCCCGUACGGAACG [U7G A21U C30U A40C], the yeast fitness was ≤ 0.5. With GUUCCGGUGGCGUAAUGGUAACGCGUCUCCCUCCUAAGGCGAAGACUGCGGGUUCGAGUCCCGUACCGAACG [U7G A40C G67C] the yeast fitness was ≤ 0.5. GUUCCGGUGGCGUAAUGGUACCGCGUCUCCCUCCUAAGGAGAACACUGCGGGUUCGAGUCCCGUACGGAACG [U7G A21C G44C] showed a yeast fitness of 0.545. GUUCCGGUGGCGUAAUGGUAACGCGUCUCCCUCCUGAGGAGAAGGCUGUGGGUUCGAGUCCCGUACGGAACG [U7G A36G A45G C49U] showed a yeast fitness of 0.641. GUUCCGGUGGCGUACUGGUAACGUGUCUCCCUCCUAAGGAGAGGACUGCGAGUCCGAGUCCCGUACGGAACG [U7G A15C C24U A43G G51A U54C] gave a yeast fitness of 0.634. Variant GUUCCGGUGGCGUAAUGGUAACGCGUCUCCCUCCUAUGGAGAAGACUGCGGGUUCGAGUCCCGUACGGAUCG [U7G A37U A70U] has a yeast fitness of 0.542. GUUCCGGUGGCGUAAUGGUAACGCGUCUCCCUCCUAAGGAGAAGACUGCGGGUUCGUGUCCCGUACGGAACG [U7G A57U] showed a yeast fitness of 0.599. GUUCCGGUGGCGUAAUGGUAACGCGUCUCCCUCCUAAGGCGAAGACUGCGGGUUGGAGUCCCGUACGGAACG [U7G A40C C55G] showed a yeast fitness of 0.591. GUUCCGGUGGCGUAAUGGUUACGCGUCUCCCUCCUAAGGAGAAGACUGCGGGUUCGAGUCCCGUACGGAACG [U7G A20U] gave a yeast fitness of 0.742. With GUUCCGGUGGCGUAAUGGUAUCGCGUCUCCCUCCUAAGGGGAAGACUGCGGGUUCGAGUCCCGUACAGAACG [U7G A21U A40G G67A] the yeast fitness was ≤ 0.5. Variant GUUCCGGUGGCGUAAUGGUAACGCGUCUCCCUCCUUAGGAGAAGACUGCGGGUUCGAGUCCCGUACGGAACG [U7G A36U] has a yeast fitness of 0.777. With GUUCCGGUGGCGUAAUGGUGACGCGUCUCCCUCCUAAGGAGAAGACUGCGGGUUCGAGUUGCGUACGGAACG [U7G A20G C60U C61G] the yeast fitness was ≤ 0.5. With GUUCCGGUGGCGUAUUGGUAACGCGUCUCCCUCCUAAGGAGAAGCUUGCGGGUUCAAGUCCCGUACCGAACG [U7G A15U A45C C46U G56A G67C] the yeast fitness was ≤ 0.5. Variant GUUCCGGUGGCGUAAUGGUAACGCGUCUCCCUCCUAAGGAGCACACUGCGGGUUCGAGUCCCGUCCGGAACG [U7G A42C G44C A65C] has a yeast fitness of 1.08. In the case of GUUCCGGUGGCGUAAUGGUGACGCGUCUCCCGCCUAAGGAGACGUCUGCGGGUUCGAGUCCCGUACGGAACG [U7G A20G U32G A43C A45U], the yeast fitness is reported as ≤ 0.5. For GUUCCGGUGGCGUAAUGGUAACGCGUCUCCCUCCUAAGGAGAGGAGUGCGGGUUCGAGUCCCAUACGGAACG [U7G A43G C46G G63A], the yeast fitness was ≤ 0.5. GUUCCGGUGGCGUACAGGUAACGCGUCUCCCUGCUACGGAGAAGACUGAGGGUUCGAGUCUCGUACGGAACG [U7G A15C U16A C33G A37C C49A C61U] showed a yeast fitness of 0.525.

Reference: the RNAGym collection of RNA variant scans (doi:10.1126/science.aae0568)
